AI-2 QS mod: modulators of Vibrio harveyi AI-2 quorum sensing system. Vibrio harveyi JMH597 AI-2 luminescence/OD600 ratio, 9 h; active compounds read low; strain lacks LuxN and CqsS sensors; 0 = neutral-control median. 300,000 tested, 0.4% active. activity change, % at 7.5 µM. AID 2094; in the data active = activity change below about -75%, passing the limit was not always enough; inconclusive = no clear call, values can overlap the other calls;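 also: luminescence divided by OD600 gain over 9 h not by final OD600 alone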
Yeast superoxide: yeast age-related superoxide inhibition as caloric restriction mimetic. S. cerevisiae aged cells, superoxide DHE fluorescence; active compounds read low. superoxide response (% of plate mean), % at 10 µM. 330,000 tested, 0.18% active;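 active = superoxide response under a set limit, about three screen SD below normal, cut at about 65% in these data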;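 also: yeast aged for seven days with compound at 30 °C before DHE staining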
GSK3B inh: inhibitors of human GSK3beta kinase; P49841; GST-GSK3beta kinase, ADP-Glo luminescence, 60 min; active compounds read low; activity score (negative = inhibition), % at 10 µM; 300,000 tested, 0.038% active;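 active = more than half of replicate wells score below -50%, meaning over 50% inhibition versus plate controls; inconclusive = some replicates but at most half score below -50%; inactive = no replicate scores below -50%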
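test system = GST-tagged human GSK3beta kinase, cell-free | reagent = 25 µM ATP with peptide substrate | dosing = one dose of 10 µM per compound | schedule = 60 min reaction, RT | detection = luminescent ADP-Glo measurement of ADP formed | control set = DMSO neutral wells and GW8510 at 20 µM as positive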
STK33 inh: human STK33 kinase inhibition; inhibition, % at 10 µM; purified STK33, MBP phosphorylation, ADP-Glo luminescence; AID 2661; 320,000 tested, 0.073% active; Q9BYT3;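 active = inhibition at or above 25%, using the most active replicate where run in duplicate; inactive = inhibition below 25%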
PolyA inh: blocks polyadenylation in yeast reporter cells; activity score, % at 12 µM; S. cerevisiae SKY197-pL101 polyadenylation reporter, beta-gal luminescence; efflux-impaired pdr1/pdr3 knockout yeast; score 100 = 6 SD above DMSO; 300,000 tested, 0.02% active;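 active = lowest replicate activity score at least 50, where 100 means six control SD above control mean; inconclusive = lowest score under 50 but half or more replicates reach 50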;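 also: yeast exposed to compound for 9 h at 30 °C; higher score means more reporter readthrough which indicates perturbed polyadenylation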
GSK3A inh: human GSK-3 alpha kinase inhibition. 320,000 tested, 0.1% active. ADP-Glo luminescence, 60 min. P49840. inhibition, % at 10 µM;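 active = more than half of replicates show inhibition above 20%; inconclusive = some but at most half of replicates above 20% inhibition; inactive = no replicate shows inhibition above 20%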;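 also: GST-tagged GSK-3 alpha with peptide substrate and 25 µM ATP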
Target sequence (P49840 whole entry, looked up): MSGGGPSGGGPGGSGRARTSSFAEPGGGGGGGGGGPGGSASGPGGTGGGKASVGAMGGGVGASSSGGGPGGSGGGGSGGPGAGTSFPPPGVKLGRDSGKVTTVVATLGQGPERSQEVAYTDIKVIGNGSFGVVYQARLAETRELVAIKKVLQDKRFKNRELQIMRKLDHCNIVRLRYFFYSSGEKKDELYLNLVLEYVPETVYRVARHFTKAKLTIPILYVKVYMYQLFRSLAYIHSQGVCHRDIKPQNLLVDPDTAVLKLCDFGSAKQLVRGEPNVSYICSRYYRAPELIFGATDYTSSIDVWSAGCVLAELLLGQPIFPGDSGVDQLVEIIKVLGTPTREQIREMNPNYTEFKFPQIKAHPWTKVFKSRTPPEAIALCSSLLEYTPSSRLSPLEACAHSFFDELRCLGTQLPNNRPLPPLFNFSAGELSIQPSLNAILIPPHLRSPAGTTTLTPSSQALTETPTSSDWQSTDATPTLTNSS
JMH597 growth: retest: inhibitors of Vibrio harveyi JMH597 growth; growth inhibition, % at 7.5 µM; 750 tested, 1% active; shares compounds with AI-2 QS mod; OD600 absorbance, 9 h; lacks LuxN and CqsS sensors; AID 2726;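 active = every replicate shows growth inhibition above 50%; inconclusive = at least half, but not all, replicates pass that cutoff; inactive = fewer than half of replicates pass it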
BB721 const-QS lum: retest counter-screen: lowers luminescence of constitutive-QS Vibrio harveyi BB721; shares compounds with AI-2 QS mod; 9 h; inhibition, % at 7.5 µM; 750 tested, 95% active; AID 2727;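 active = inhibition above about 80% in every replicate, not just on average, limit read from the data; inconclusive = at least half of replicates past the limit, but not all; inactive = fewer than half of replicates past the limit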
BB721 growth: retest: inhibitors of Vibrio harveyi BB721 growth. AID 2728. 750 tested, 3% active. OD600 absorbance, 9 h. growth inhibition, % at 7.5 µM. shares compounds with AI-2 QS mod;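 active = every replicate shows growth inhibition above 50%; inconclusive = at least half but not all replicates above 50% inhibition; inactive = under half of replicates above 50% inhibition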
JMH597 AI-2 mod: Vibrio harveyi AI-2 signaling luminescence modulation – JMH597 strain, confirmation. shares compounds with AI-2 QS mod. Vibrio harveyi JMH597 AI-2 quorum sensing luminescence, 9 h; luxN and CqsS knockout, AI-2 only. inhibition, % at 7.5 µM. 750 tested, 97% active;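 active = every replicate shows more than 75% inhibition of signal versus neutral control wells; inconclusive = half to three quarters of replicates exceed 75% inhibition; inactive = fewer than half of replicates exceed 75% inhibition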
Each line names hits and unclear results; the compound was inactive in the other large screens (follow-up assays come after a bar, where shown). A selection: hits, their analogues and other compounds. The true share with any hit is near 0.72%.

O=C(COc1ccccc1[N+](=O)[O-])N1CCN(c2ccccn2)CC1	none
CC1(C)C(=O)Nc2ccccc2N1C(=O)COC(=O)CCSc1ccccc1	AI-2 QS mod -85.1 | JMH597 growth inactive | BB721 const-QS lum 91.7 | BB721 growth inactive | JMH597 AI-2 mod 95.1
O=C(COc1cccc(C(F)(F)F)c1)Nc1ccc(S(=O)(=O)N2CCCC2)cc1	AI-2 QS mod -93 (no result: PolyA inh) | JMH597 growth inactive | BB721 const-QS lum 98 | BB721 growth inactive | JMH597 AI-2 mod inconclusive
Cn1cnc(S(=O)(=O)Nc2ccc(OC(F)(F)F)cc2)c1	AI-2 QS mod inconclusive | JMH597 growth inactive | BB721 const-QS lum inactive | BB721 growth inactive | JMH597 AI-2 mod 88
COc1ccc(CCN(Cc2cccs2)S(=O)(=O)c2ccc(C(=O)O)cc2)cc1OC	none
O=C(Cn1cnc2ccccc2c1=O)Nc1ccc(S(=O)(=O)N2CCOCC2)cc1	AI-2 QS mod -94.5 | JMH597 growth inactive | BB721 const-QS lum 98.8 | BB721 growth inactive | JMH597 AI-2 mod 99.1
O=C(CSc1ncc(-c2ccccc2)[nH]1)Nc1ccccc1	AI-2 QS mod -82 | JMH597 growth inactive | BB721 const-QS lum 93 | BB721 growth inactive | JMH597 AI-2 mod 94
c1ccc(OCc2nnc(-c3ccccc3)o2)cc1	AI-2 QS mod -88 | JMH597 growth inactive | BB721 const-QS lum 97 | BB721 growth inactive | JMH597 AI-2 mod 97
CSc1cccc(NC(=O)CN2C(=O)c3ccccc3S2(=O)=O)c1	AI-2 QS mod -85.6 | JMH597 growth inactive | BB721 const-QS lum 93.7 | BB721 growth inactive | JMH597 AI-2 mod 95.6
CC1(C)C(=O)Nc2ccccc2N1C(=O)COC(=O)CSc1ccc(F)cc1	none (no result: AI-2 QS mod, GSK3B inh, PolyA inh)
COc1ccc(S(=O)(=O)n2cccc2)cc1	AI-2 QS mod inconclusive | JMH597 growth inactive | BB721 const-QS lum 96.0 | BB721 growth inactive | JMH597 AI-2 mod 99.4
Cc1ccccc1NCCC(=O)Nc1ccc(F)cc1	AI-2 QS mod -87.3 | JMH597 growth inactive | BB721 const-QS lum 95.4 | BB721 growth inactive | JMH597 AI-2 mod 96.8
CC(C)OC(=O)c1ccc(NC(=O)CSc2nc3ncccc3[nH]2)cc1	AI-2 QS mod -85.1 | JMH597 growth inactive | BB721 const-QS lum 96.2 | BB721 growth inactive | JMH597 AI-2 mod 97.5
O=c1c2ccccc2nc(SCc2ccc([N+](=O)[O-])cc2)n1CCCO	none
CCC(Oc1ccccc1)C(=O)Nc1ncc([N+](=O)[O-])s1 (stereo not given)	none
CCCc1nnc(SCC(=O)Nc2ccc(NC(C)=O)cc2)n1-n1cccc1	none
COc1ccc(N2CCN(CC(=O)Nc3nc(C)cs3)CC2)cc1	none
Cc1nc(C)c(C(=O)Nc2ccc(Oc3ccccc3)cc2)o1	AI-2 QS mod -83 | JMH597 growth inactive | BB721 const-QS lum 91 | BB721 growth inactive | JMH597 AI-2 mod 94
COC(=O)N/N=C/c1ccc(Oc2ccccc2)cc1	AI-2 QS mod -85.3 | JMH597 growth inactive | BB721 const-QS lum 94.7 | BB721 growth inactive | JMH597 AI-2 mod 95.5
O=C(CCc1ccccc1)Nc1cc(Cl)ccc1O	AI-2 QS mod -97 | JMH597 growth inactive | BB721 const-QS lum 100 | BB721 growth inactive | JMH597 AI-2 mod 100
CCc1ccc(CCC(=O)Nc2ccc(C)c(C)c2)o1	AI-2 QS mod -87.0 | JMH597 growth inactive | BB721 const-QS lum 93.2 | BB721 growth inactive | JMH597 AI-2 mod 95.8
O=C(CN1C(=O)c2ccccc2S1(=O)=O)Nc1ccc(S(=O)(=O)N2CCCCC2)cc1	AI-2 QS mod -85.5 | JMH597 growth inactive | BB721 const-QS lum 96.3 | BB721 growth inactive | JMH597 AI-2 mod 97.7
CCC1(c2ccc(F)cc2)NC(=O)N(CC(=O)Nc2cc(C)on2)C1=O (stereo not given)	none (no result: AI-2 QS mod, GSK3B inh, STK33 inh, PolyA inh, GSK3A inh)
C#CCOCCOCCOCCNc1nc(N2CCN(C(=O)CCCCCCCCCCNC(=O)[C@H](CCCCN)n3cc(CCO)nn3)CC2)nc(N2CCN(C(=O)CCCCCCCCCCNC(=O)[C@H](CCCN=C(N)N)n3cc(C[C@@H](C)CC)nn3)CC2)n1	none (no result: AI-2 QS mod, GSK3B inh, PolyA inh)
O=C(COC(=O)Cc1ccc2c(c1)OCCO2)Nc1ccc(S(=O)(=O)N2CCCC2)cc1	AI-2 QS mod -92 | JMH597 growth inactive | BB721 const-QS lum 96 | BB721 growth inactive | JMH597 AI-2 mod 97
CCc1ccc(NC(=O)CCc2ccc(CC)o2)cc1	AI-2 QS mod inconclusive | JMH597 growth inactive | BB721 const-QS lum inactive | BB721 growth inactive | JMH597 AI-2 mod 88.0
O=C(Cn1cc(C(F)(F)F)cc(Cl)c1=O)NC1CCS(=O)(=O)C1 (stereo not given)	none (no result: AI-2 QS mod, GSK3B inh, PolyA inh)
Cc1ccc(CNC(=O)/C=C/c2cccs2)cc1	AI-2 QS mod -96 | JMH597 growth inactive | BB721 const-QS lum 99 | BB721 growth inactive | JMH597 AI-2 mod 99
Cc1cccc(-c2noc(CNC(=O)c3ccco3)n2)c1	AI-2 QS mod -94 | JMH597 growth inactive | BB721 const-QS lum 99 | BB721 growth inactive | JMH597 AI-2 mod 99
CCc1nnc(NC(=O)CSc2ccc(-c3ccccc3OC)nn2)s1	AI-2 QS mod -87.0 | JMH597 growth inactive | BB721 const-QS lum 98.1 | BB721 growth inactive | JMH597 AI-2 mod 98.5
CC(=O)c1ccc(NC(=S)NC(=O)/C=C/c2ccco2)cc1	none
O=C(Nc1ccc([N+](=O)[O-])cc1Br)c1cc2ccccc2nc1Cl	none
CC(C)Cc1nnc(NC(=O)CCC(=O)NCCc2ccc(Cl)cc2)s1	none
CCC(C(=O)Nc1c(C)cc(C)cc1C)N1CCCCCC1 (stereo not given)	AI-2 QS mod -85.4 | JMH597 growth inactive | BB721 const-QS lum inactive | BB721 growth inactive | JMH597 AI-2 mod inactive
CCCCn1c(N)c(N(CCOC)C(=O)c2ccc(-c3ccc(C(C)=O)cc3)o2)c(=O)[nH]c1=O	none
O=C(c1ccc2c3n(nc2c1)-c1ccccc1CO3)N1CCCCC1	AI-2 QS mod -84, STK33 inh 27 | JMH597 growth inactive | BB721 const-QS lum 89 | BB721 growth inactive | JMH597 AI-2 mod 95
O=C(Cn1cnc2ccccc2c1=O)Nc1ccc(S(=O)(=O)N2CCCC2)cc1	AI-2 QS mod -96.6 | JMH597 growth inactive | BB721 const-QS lum 99.6 | BB721 growth inactive | JMH597 AI-2 mod 99.7
O=C(Nc1ccnn1C1CCN(CCCc2ccccc2)CC1)c1cccc(F)c1	none
CCOc1ccc(CCNC(=O)c2ccc(S(=O)(=O)N3CCCC3)cc2)cc1OCC	none
O=C(NCc1nc(-c2ccc(C(F)(F)F)cc2)no1)c1cccs1	AI-2 QS mod -94 | JMH597 growth inactive | BB721 const-QS lum 96 | BB721 growth inactive | JMH597 AI-2 mod 97
